Measurements as given in ChEMBL document CHEMBL1124963, “Antifolate and antibacterial activities of 5-substituted 2,4-diaminoquinazolines” (J Med Chem, 1990).

Legend:
Staphylococcus aureus = experiment: Antibacterial activity (10 e-6 log (1/MIC) towards Staphylococcus aureus; type: functional
Summary of the method: (§1)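 Two-fold serial dilution: each compound prepared as a series of solutions differing by a factor of two, each added to a fixed amount of previously prepared test culture, incubated at 37 °C overnight.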

[1] = Partition coefficient (logP); type: physicochemical; conditions: octanol/water
Escherichia coli = experiment: Antibacterial activity (10 e-6 log (1/MIC) towards Escherichia coli; type: functional; summary of the method: as §1
[2] = Dissociation constant was determined using UV method; type: physicochemical
Summary of the method: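 UV spectrophotometric method. Aqueous stock of compound in distilled water, diluted into 0.01 M NaOH (pH ~12) and 0.001 M HCl (pH ~3) to pick an analytical wavelength from the difference spectrum. Five to seven KH2PO4/borax buffers bracketing the estimated pKa, pH measured at 25 °C. Absorbance read in a 1.0-cm cell at 25.0 °C against buffer. Separate values averaged with SD to give the concentration pKa.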

[3] = Acute toxicity determined in mice by an LD50 test when administered peritoneally; type: organism-based; conditions: mouse, in vivo, ip
[4] = Acute toxicity determined in mice by an LD50 test when administered intraperitoneally; type: organism-based; conditions: mouse, in vivo, ip
[5] = Acute toxicity determined in mice by an LD50 test when administered perorally; type: organism-based; conditions: mouse, in vivo, po

| SMILES | Log 1/MIC (Staphylococcus aureus) | logP [1] | Log 1/MIC (Escherichia coli) | pKa [2] | LD50 [3] | LD50 [4] | LD50 [5] |
| --- | --- | --- | --- | --- | --- | --- | --- |
| Nc1nc(N)c2c(Oc3ccccc3)cccc2n1 | 0 | 2.78 | 0.2 |  |  |  |  |
| Nc1nc(N)c2c([N+](=O)[O-])cccc2n1 | 0 | 1.19 | <0.5 | 6.24 |  |  |  |
| CN(C)c1cccc2nc(N)nc(N)c12 | -0.5 | 1.65 | -0.4 |  |  |  |  |
| Nc1nc(N)c2c(N3CCCCC3)cccc2n1 |  | 2.66 |  |  |  |  |  |
| CS(=O)(=O)c1cccc2nc(N)nc(N)c12 | <-0.6 | 0.63 | <-0.6 |  |  |  |  |
| CCCCCCOc1cccc2nc(N)nc(N)c12 | 1.1 |  | 0 |  |  |  |  |
| CCCCOc1cccc2nc(N)nc(N)c12 | 0.4 | 2.81 | 0.6 |  |  |  |  |
| Nc1ncnc2ccccc12 [4-AMINOQUINAZOLINE] |  |  |  |  | 584 mg/kg | 205 mg/kg |  |
| CCc1cccc2nc(N)nc(N)c12 | 0.6 | 1.69 | 2.6 |  |  |  |  |
| CSc1cccc2nc(N)nc(N)c12 | 0 | 1.81 | 2.2 |  |  |  |  |
| CCCNC(=O)c1cccc2nc(N)nc(N)c12 | <-0.6 | 0.83 | <-0.6 |  |  |  |  |
| Nc1nc(N)c2c(Sc3ccccc3)cccc2n1 | < -0.6 |  | < -0.6 |  |  |  |  |
| Nc1nc(N)c2c(N)cccc2n1 | <0.2 | 0.3 | 0.3 |  |  |  |  |
| Cc1cccc2nc(N)nc(N)c12 | 0.5 | 1.26 | 1.7 | 8.19 |  | ~100 mg/kg |  |
| Nc1nc(N)c2c(F)cccc2n1 | 1.4 | 1.19 | 1.7 | 7.44 |  | 100 mg/kg | 489 mg/kg |
| Nc1nc(N)c2c(S(=O)(=O)c3ccccc3)cccc2n1 | <-0.5 | 2.14 | <-0.5 |  |  |  |  |

| SMILES | Log 1/MIC (Staphylococcus aureus) | logP [1] | Log 1/MIC (Escherichia coli) | pKa [2] | LD50 [3] | LD50 [4] | LD50 [5] |
| --- | --- | --- | --- | --- | --- | --- | --- |
| CCCOc1cccc2nc(N)nc(N)c12 | 0.2 | 2.26 | 1.1 |  |  |  |  |
| NC(=O)c1cccc2nc(N)nc(N)c12 | <-0.7 | -0.33 | -0.6 | 7.22 |  |  |  |
| CCSc1cccc2nc(N)nc(N)c12 | -0.1 | 2.27 | 2 | 7.87 |  |  |  |
| Nc1nc(N)c2c(OCc3ccccc3)cccc2n1 | 1 | 2.82 | 0.8 |  |  |  |  |
| Nc1nc(N)c2c(N3CCOCC3)cccc2n1 | -0.6 | 1.11 | -0.6 |  |  |  |  |
| Nc1nc(N)c2c(Cl)cccc2n1 | 1.2 | 1.72 | 2.1 | 7.22 |  | 100 mg/kg |  |
| Nc1nc(N)c2ccccc2n1 | 1.3 | 1.01 | 0.7 | 8.08 |  |  |  |
| COc1cccc2nc(N)nc(N)c12 | 1 | 1.18 | 2.1 | 8.32 |  | 137 mg/kg | ~500 mg/kg |
| CCOc1cccc2nc(N)nc(N)c12 | 0.2 | 1.69 | 1.7 |  |  | ~100 mg/kg |  |
| CC(C)Oc1cccc2nc(N)nc(N)c12 | -0.1 | 2.05 | 0.8 |  |  |  |  |
| Nc1nc(N)c2c(Br)cccc2n1 | 1.5 | 1.91 | 2.2 |  |  |  | 271 mg/kg |
| CCCSc1cccc2nc(N)nc(N)c12 |  | 2.85 |  |  |  |  |  |
| COC(=O)c1cccc2nc(N)nc(N)c12 | -0.6 |  | -0.1 |  |  | 68 mg/kg |  |
| Nc1nc(N)c2c(CCc3ccccc3)cccc2n1 | 1.3 |  | 1.3 |  |  |  |  |
| Nc1nc(N)c2c(I)cccc2n1 | 0.4 | 2.12 | 1.7 |  |  |  | ~500 mg/kg |
| Nc1nc(N)c2c(O)cccc2n1 | -0.7 |  | <-0.7 |  |  |  |  |
